KCNK9 inh: KCNK9 potassium channel inhibitors, primary screen, HEK293 cells, thallium flux; B-score at 10 µM; hit rate 1.2% among 310,000; FluxOR thallium flux fluorescence; stronger effect = lower value; Potassium channel subfamily K member 9 (Homo sapiens), Q9NPC2; AID 488922, 2010;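 active = ratio B-score over 3 SD below the library mean, with starting fluorescence within 5 SD of its mean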;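 also: negative B-score means less thallium flux so channel inhibition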
KCNK3 inh: human KCNK3 channel inhibitors, primary screen, CHO cells, FluxOR thallium flux, B-score; Potassium channel subfamily K member 3 (Homo sapiens), O14649; FluxOR fluorescence; stronger effect = lower value; B-score at 10 µM; hit rate 0.84% among 340,000; AID 602410, 2012;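 active = B-score under library mean minus 4 SD, starting fluorescence ratio at most library mean plus 5 SD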;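 also: more negative B-score means stronger inhibition of thallium flux through KCNK3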
hERG protect: hERG rescue from dofetilide block, primary screen, cell-based, CHO-hERG, FluxOR thallium flux, dofetilide IC70. dofetilide IC70 present. activation (rescue from dofetilide block), less the hit threshold, % at 10 µM. hit rate 0.51% among 310,000. AID 1511, 2009;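 active = activation above the mean of controls blocked by dofetilide plus 5 SD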;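 also: thallium influx through hERG after potassium depolarization seen as dye fluorescence rise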
Kir21 inh: inhibitors of mouse Kir2.1 inward-rectifier potassium channel. Inward rectifier potassium channel 2 (Mus musculus), P35561. HEK293-Kir2.1, FluxOR thallium flux fluorescence; stronger effect = lower value. B-score at 10 µM. hit rate 0.85% among 310,000. AID 1672, 2009;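 active = fluorescence ratio B-score at or below minus 3 SD of library scores, with starting-brightness B-score within 2 SD, cut at about -4.2 in these data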;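 also: channel flux triggered by added potassium and thallium sulfate stimulus; B-score of peak minus minimum fluorescence over baseline after thallium stimulus; more negative B-score means stronger Kir2.1 block with less thallium influx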
Target sequence (P35561 whole entry, looked up): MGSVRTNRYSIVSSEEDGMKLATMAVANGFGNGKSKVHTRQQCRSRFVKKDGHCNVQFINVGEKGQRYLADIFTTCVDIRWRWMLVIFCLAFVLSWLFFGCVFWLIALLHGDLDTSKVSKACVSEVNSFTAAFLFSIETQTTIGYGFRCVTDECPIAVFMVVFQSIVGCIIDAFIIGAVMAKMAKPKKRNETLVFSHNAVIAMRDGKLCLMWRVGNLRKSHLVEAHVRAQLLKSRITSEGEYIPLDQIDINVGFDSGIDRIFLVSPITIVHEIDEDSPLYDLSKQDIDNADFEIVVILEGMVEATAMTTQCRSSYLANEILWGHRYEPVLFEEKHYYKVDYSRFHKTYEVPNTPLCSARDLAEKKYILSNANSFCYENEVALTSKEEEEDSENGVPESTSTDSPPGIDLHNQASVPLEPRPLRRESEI
KCNQ1 pot: potentiators or activators of KCNQ1 channel, primary screen, cell-based, thallium flux, high-throughput; B-score at 10 µM; hit rate 0.35% among 310,000; Potassium voltage-gated channel subfamily KQT member 1 (Homo sapiens), P51787; AID 2648, 2010; CHO-K1 KCNQ1, thallium flux FluxOR fluorescence; stronger effect = higher value;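 active = fluorescence ratio B-score, a plate-corrected score, at least three library SD, with initial intensity B-score within 5 SD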
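Medium – assay buffer, equal DMSO in all wells · Material – CHO-K1 cell line with stable KCNQ1 potassium channel expression · Signal – kinetic FluxOR thallium fluorescence, 10-s 1-Hz baseline, 110-s post-stimulus read · Compound – single concentration per compound, DMSO matched to controls · Schedule – 37 °C overnight plating, 90-min dark dye load, 20-min compound pretreatment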
KCNQ1 inh: inhibitors of human KCNQ1 channel, primary screen, cell-based, thallium flux, high-throughput; Potassium voltage-gated channel subfamily KQT member 1 (Homo sapiens), P51787; CHO-K1 KCNQ1, FluxOR thallium flux fluorescence; stronger effect = higher value; B-score at 10 µM; hit rate 1.3% among 310,000; AID 2642, 2010;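 active = compounds whose thallium flux B-score, printed positive for inhibition, exceeds three library SD while starting fluorescence stays within three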;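 also: channel opened by potassium depolarization with thallium stimulus after 20 min compound exposure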
KCNK9 inh conf: KCNK9 potassium channel inhibitors, confirmation, HEK293 cells, thallium flux, duplicate | shares compounds with KCNK9 inh | FluxOR thallium flux fluorescence | inhibition, % at 10 µM | hit rate 43% among 4,900 | AID 492992, 2010;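 active = thallium signal inhibited by more than 5 SD of the compound-free buffer control wells, on both duplicate plates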;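 also: 0% = assay buffer control wells without compound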
Kir2-1 spec: mouse Kir2.1 channel inhibition, confirmation, selectivity assay for KCNK9 modulator project, cell-based, HEK293, thallium flux. shares compounds with KCNK9 inh. Kir2.1 cells, FluxOR thallium flux fluorescence. inhibition, % at 10 µM. hit rate 4% among 4,900. AID 492993, 2010;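 active = thallium signal drop more than 5 SD beyond the mean of the no-compound control wells, seen in both duplicate plates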;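 also: signal is fluorescence rise after thallium addition divided by baseline fluorescence; plate controls were assay buffer only for no effect and full block by chlorpromazine control for full effect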
HEK293 Tl ctr: thallium flux in non-induced HEK293 cells, confirmation, counter-screen for KCNK9 inhibitor project, cell-based, second counter screen, non-induced KCNK9-HEK293; inhibition, % at 10 µM; FluxOR thallium flux; hit rate 40% among 4,900; AID 492997, 2010; shares compounds with KCNK9 inh;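 active = thallium signal drop beyond 5 SD of the untreated control mean, on both duplicate plates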;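 also: plate controls were buffer only IC0 wells for no effect and SID17386958 at its maximal inhibitory level for full effect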
* marks the source's active call; other numbers are inactive results. Sampled rows, rich in hits. Any-hit rate of the full collection: about 3.7%.

What do the screens show for `C/C(=N\OCc1ccc(C#N)cc1)c1cc2ccccc2o1`?
KCNK9 inh: inactive; KCNK3 inh: inactive; hERG protect: -10.2; Kir21 inh: 0.21; KCNQ1 pot: inactive; KCNQ1 inh: inactive

How did CC(C)c1cc(CN2CCN(CCC#N)CC2)cc(C(C)C)c1O do in these assays?
KCNK9 inh: inactive; KCNK3 inh: inactive; hERG protect: -2.2; Kir21 inh: 1.24; KCNQ1 pot: inactive; KCNQ1 inh: inactive; KCNK9 inh conf: inactive; Kir2-1 spec: inactive; HEK293 Tl ctr: inactive

What do the screens show for `COc1ccccc1Oc1ccc(N/C=C/C(=O)c2ccc(C)o2)cc1`?
KCNK9 inh: inactive; KCNK3 inh: inactive; hERG protect: -3.7; Kir21 inh: -0.86; KCNQ1 pot: inactive; KCNQ1 inh: inactive; KCNK9 inh conf: inactive; Kir2-1 spec: inactive; HEK293 Tl ctr: inactive

What do the screens show for `CCOC(=O)C1=C(CC)Nc2ccccc2N=C1NC(=O)CCNC(C)=O`?
KCNK9 inh: inactive; KCNK3 inh: inactive; hERG protect: -4.2; Kir21 inh: -0.01; KCNQ1 pot: inactive; KCNQ1 inh: inactive

What do the screens show for `C/C=C/C=C\C(=O)Nc1cccc(C2=NOC3(C2)C[C@@H](C(N)=O)N(C(=O)c2cc([N+](=O)[O-])cc([N+](=O)[O-])c2C)C3)c1` (stereo not given in full)?
KCNK9 inh: inactive; KCNK3 inh: inactive; hERG protect: 1.5; Kir21 inh: 1.06; KCNQ1 pot: inactive; KCNQ1 inh: inactive

How did Cc1ccc(C)c(N2CCN(C(=O)c3ccc(Cn4c(=O)[nH]c5ccccc5c4=O)cc3)CC2)c1 do in these assays?
KCNK9 inh: inactive; KCNK3 inh: inactive; hERG protect: -12.1; Kir21 inh: -0.8; KCNQ1 pot: inactive; KCNQ1 inh: inactive

Results for O=C(OCc1ccc(Cl)cc1)c1cccnc1Cl ?
KCNK9 inh: inactive; KCNK3 inh: inactive; hERG protect: -3.2; Kir21 inh: 0.73; KCNQ1 pot: inactive; KCNQ1 inh: inactive

How did O=C(COC(=O)c1ccccc1C(=O)c1ccc(Cl)cc1)NCC1CCCO1 (stereo not given) do in these assays?
KCNK9 inh: inactive; KCNK3 inh: inactive; hERG protect: -6.1; Kir21 inh: -0.02; KCNQ1 pot: inactive; KCNQ1 inh: inactive

Results for O=S(=O)(c1cccc(Br)c1)N1CCN(CCc2ccccc2)CC1 ?
KCNK9 inh: inactive; KCNK3 inh: inactive; hERG protect: -12.0; Kir21 inh: 0.38; KCNQ1 pot: inactive; KCNQ1 inh: inactive; KCNK9 inh conf: inactive; Kir2-1 spec: inactive; HEK293 Tl ctr: inactive

Results for CC1CC(C)CN(C(=O)c2ccc(S(=O)(=O)N3CC(C)CC(C)C3)cc2)C1 (stereo not given) ?
KCNK9 inh: inactive; KCNK3 inh: inactive; hERG protect: -6.0; Kir21 inh: -0.82; KCNQ1 pot: inactive; KCNQ1 inh: inactive; KCNK9 inh conf: inactive; Kir2-1 spec: inactive; HEK293 Tl ctr: inactive

How did CN(CC1CCN(CCc2cccc(C(F)(F)F)c2)CC1)C(=O)c1ccc(F)cc1 do in these assays?
KCNK9 inh: inactive; KCNK3 inh: inactive; hERG protect: -2.3; Kir21 inh: -0.04; KCNQ1 pot: inactive; KCNQ1 inh: inactive; KCNK9 inh conf: inactive; Kir2-1 spec: inactive; HEK293 Tl ctr: inactive

Results for CCOCCCNC(=S)N1CCCN(c2nc3cc(C)ccc3cc2C#N)CC1 ?
KCNK9 inh: inactive; KCNK3 inh: inactive; hERG protect: -12.4; Kir21 inh: -1.39; KCNQ1 pot: inactive; KCNQ1 inh: inactive; KCNK9 inh conf: inactive; Kir2-1 spec: inactive; HEK293 Tl ctr: inactive

Results for Cc1ccc(-c2nc3ncccc3o2)cc1NC(=O)c1cc2ccccc2o1 ?
KCNK9 inh: inactive; KCNK3 inh: inactive; hERG protect: -5.3; Kir21 inh: 1.67; KCNQ1 pot: inactive; KCNQ1 inh: inactive

Results for CC(C)(C)c1cc(CN2CCN(CCO)CC2)cc(C(C)(C)C)c1O ?
KCNK9 inh: inactive; KCNK3 inh: inactive; hERG protect: -9.7; Kir21 inh: -0.16; KCNQ1 pot: inactive; KCNQ1 inh: inactive

What do the screens show for `CCCCCCCCN1[C@@H](CC(=O)OC)c2cc(C(F)(F)F)ccc2S1(=O)=O`?
KCNK9 inh: inactive; KCNK3 inh: inactive; hERG protect: -10.2; Kir21 inh: 2.18; KCNQ1 pot: inactive; KCNQ1 inh: inactive; KCNK9 inh conf: inactive; Kir2-1 spec: inactive; HEK293 Tl ctr: inactive

How did O=C(CN1C(=O)S/C(=C\c2cccc(Cl)c2)C1=O)NCCCn1ccnc1 do in these assays?
KCNK9 inh: inactive; KCNK3 inh: inactive; hERG protect: -18.3; Kir21 inh: -1.37; KCNQ1 pot: inactive; KCNQ1 inh: inactive; KCNK9 inh conf: inactive; Kir2-1 spec: inactive; HEK293 Tl ctr: inactive

What do the screens show for `O=C(CSc1nnc(-c2ccncc2)n1-c1ccc(F)cc1)NNC(=O)c1cccc(O)c1`?
KCNK9 inh: inactive; KCNK3 inh: inactive; hERG protect: -8.8; Kir21 inh: 2.88; KCNQ1 pot: inactive; KCNQ1 inh: inactive

How did O=C1C(NS(=O)(=O)c2cccs2)=C(N2CCN(Cc3ccccc3)CC2)C(=O)c2ccccc21 do in these assays?
KCNK9 inh: inactive; KCNK3 inh: inactive; hERG protect: -15.1; Kir21 inh: -1.07; KCNQ1 pot: inactive; KCNQ1 inh: inactive; KCNK9 inh conf: inactive; Kir2-1 spec: inactive; HEK293 Tl ctr: inactive

How did Cc1ccc(S(=O)(=O)N(C)C)cc1NC(=S)NC(C)CCC(C)C (stereo not given) do in these assays?
KCNK9 inh: inactive; KCNK3 inh: inactive; hERG protect: -3.5; Kir21 inh: -0.01; KCNQ1 pot: inactive; KCNQ1 inh: inactive

Results for CCC(=O)n1nc(NCc2ccccc2OC)nc1NCc1ccccc1OC ?
KCNK9 inh: inactive; KCNK3 inh: inactive; hERG protect: -11.7; Kir21 inh: 0.69; KCNQ1 pot: inactive; KCNQ1 inh: 8*; KCNK9 inh conf: inactive; Kir2-1 spec: inactive; HEK293 Tl ctr: inactive
